Experimental data of several laboratories.
Protocols differ between the studies behind these lines.
Target: Phosphatidylinositol 3-kinase C2 domain-containing subunit gamma (PIK3C2G, Homo sapiens, UniProt O75747)
One construct used (O75747 1-1486): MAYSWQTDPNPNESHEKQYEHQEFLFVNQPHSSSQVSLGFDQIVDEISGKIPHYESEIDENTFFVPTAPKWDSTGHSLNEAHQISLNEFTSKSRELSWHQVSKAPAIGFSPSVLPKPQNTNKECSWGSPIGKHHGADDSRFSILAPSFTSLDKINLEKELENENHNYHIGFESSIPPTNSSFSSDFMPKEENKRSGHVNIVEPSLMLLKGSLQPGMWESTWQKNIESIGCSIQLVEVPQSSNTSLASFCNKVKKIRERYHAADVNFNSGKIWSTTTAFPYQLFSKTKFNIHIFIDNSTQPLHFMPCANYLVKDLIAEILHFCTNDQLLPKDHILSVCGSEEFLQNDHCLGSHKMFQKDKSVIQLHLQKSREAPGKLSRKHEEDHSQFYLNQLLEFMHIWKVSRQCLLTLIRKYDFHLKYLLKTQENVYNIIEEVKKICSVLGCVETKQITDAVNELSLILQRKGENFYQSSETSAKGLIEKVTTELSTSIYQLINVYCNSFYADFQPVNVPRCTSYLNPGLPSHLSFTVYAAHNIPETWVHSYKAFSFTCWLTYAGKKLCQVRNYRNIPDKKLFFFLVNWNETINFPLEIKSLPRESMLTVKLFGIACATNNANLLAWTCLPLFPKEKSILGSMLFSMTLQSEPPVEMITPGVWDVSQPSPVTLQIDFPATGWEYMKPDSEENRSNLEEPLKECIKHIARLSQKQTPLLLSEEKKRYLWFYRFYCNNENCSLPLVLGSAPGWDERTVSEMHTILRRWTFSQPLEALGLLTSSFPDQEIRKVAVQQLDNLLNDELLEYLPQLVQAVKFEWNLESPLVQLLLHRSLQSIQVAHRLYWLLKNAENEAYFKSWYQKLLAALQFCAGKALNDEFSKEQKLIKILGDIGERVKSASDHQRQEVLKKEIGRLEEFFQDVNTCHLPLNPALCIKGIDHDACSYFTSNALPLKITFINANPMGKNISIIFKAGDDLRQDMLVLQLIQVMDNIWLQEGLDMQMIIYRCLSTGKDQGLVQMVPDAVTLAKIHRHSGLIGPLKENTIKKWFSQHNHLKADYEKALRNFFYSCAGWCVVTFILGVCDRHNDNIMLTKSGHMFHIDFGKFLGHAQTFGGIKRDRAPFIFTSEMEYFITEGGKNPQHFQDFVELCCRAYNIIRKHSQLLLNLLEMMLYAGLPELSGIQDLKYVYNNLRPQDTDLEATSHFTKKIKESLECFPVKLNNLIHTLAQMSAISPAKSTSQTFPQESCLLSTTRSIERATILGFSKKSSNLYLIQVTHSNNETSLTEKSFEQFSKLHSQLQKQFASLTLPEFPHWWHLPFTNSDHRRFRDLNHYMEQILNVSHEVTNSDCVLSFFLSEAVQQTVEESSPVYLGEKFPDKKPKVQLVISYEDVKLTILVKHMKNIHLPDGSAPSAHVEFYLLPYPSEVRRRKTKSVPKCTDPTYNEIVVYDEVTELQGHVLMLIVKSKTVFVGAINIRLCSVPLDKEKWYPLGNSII

SMILES	assay	setting	remaining binding
Cc1cnc(Nc2ccc(C(=O)N3CCC(N4CCCC4)CC3)cc2)nc1-c1cc2ccccc2s1	binding, competition with immobilised ligand	1 µM	90%
c1cncc(-c2cccc(Nc3nccc(NC4CCCCC4)n3)c2)c1	binding, competition with immobilised ligand	10 µM	51%
C[C@H]1CCN(c2nccc(-c3cnn4ncccc34)n2)C1	binding	1 µM	79%
O=C(c1ccc(Nc2ncc(Cl)c(-c3ccc(Cl)s3)n2)cc1)N1CCC(N2CCCC2)CC1	binding, competition with immobilised ligand	1 µM	100%
F[C@@H]1CCN(c2nccc(-c3cnn4ncccc34)n2)C1	binding	1 µM	82%
O=C(NCC1CCOCC1)c1n[nH]cc1NC(=O)c1c(F)cccc1F	binding, competition with immobilised ligand	1 µM	100%
N[C@H]1CCN(c2nccc(-c3cnn4ncccc34)n2)C1	binding	1 µM	100%
CCN1CCN(Cc2ccc(C(=O)Nc3ccc(C)c(Oc4ccc5c(c4)CC(=O)N5)c3)cc2C(F)(F)F)CC1	binding, competition with immobilised ligand	1 µM	100%
C[C@@H](c1cccc(C#N)c1)n1cc(Cl)cc(C(N)=O)c1=N	cell-free assay, competition with immobilised ligand	1 µM	84%
CN(CCCC(F)(F)F)c1nccc(-c2cnn3ncccc23)n1	binding	1 µM	100%
COc1cnc(Nc2cccc(S(N)(=O)=O)c2)nc1N1CCN(c2ccccc2)CC1	binding, competition with immobilised ligand	1 µM	79%
CC1=C(C#N)C(c2ccc3c(c2)c(NC(=O)c2ccccc2C)nn3C)C(C#N)=C(C)N1	cell-free assay, competition with immobilised ligand	1 µM	61%
Cc1nc(NC(=O)N2CCC[C@H]2C(N)=O)sc1-c1ccnc(C(C)(C)C(F)(F)F)c1	binding, competition with immobilised ligand	10 µM	9.6%
CCCOc1ccc([C@@H]2[C@@H](C(=O)O)[C@H](c3ccc4c(c3)OCO4)CN2CC(=O)Nc2c(CC)cccc2CC)cc1	cell-free assay, competition with immobilised ligand	1 µM	78%
C[C@@H](c1ccc(-n2cnc3c(N)ncnc32)cc1)N1CCc2nn(C)c(Cc3ccccc3)c2C1=O	binding, competition with immobilised ligand	0.1 µM	92%
CCS(=O)(=O)c1cc2cc(C[C@](O)(CC(C)(C)c3ccc(F)cc3C(N)=O)C(F)(F)F)[nH]c2cn1	cell-free assay, competition with immobilised ligand	1 µM	100%
COc1ccnn2ncc(-c3ccnc(N(C)C)n3)c12	binding	1 µM	93%
O=C(NCc1ncc(C(F)(F)F)cc1Cl)c1ccc2c(c1)C1(CCS(=O)(=O)CC1)[C@@H](C1CC1)N2S(=O)(=O)c1ccc(F)cc1	cell-free assay, competition with immobilised ligand	1 µM	75%
CNC(=O)[C@@H]1CC[C@@H](n2c(-c3ccc4cnccc4c3)nc3ccc(C(=O)NCc4cccc(C(N)=O)c4)cc32)C1	binding, competition with immobilised ligand	1 µM	100%
CN(C)C(=O)Cn1cc(-c2nc([C@@](C)(c3ccc(-c4cnc(N)nc4)cc3)C3CC3)no2)cn1	cell-free assay, competition with immobilised ligand	1 µM	66%
O=C(c1ccc(Nc2ncc(Cl)c(-c3cc4ccccc4s3)n2)cc1)N1CCC(N2CCCC2)CC1	binding, competition with immobilised ligand	1 µM	96%
